The text below walks through data of ChEMBL document CHEMBL1130032, “Preparation and anti-HIV activity of N-3-substituted thymidine nucleoside analogs” (J Med Chem, 1997).

For experiment [1], the system named is CEM-c113. As to the kind of experiment: Concentration required to reduce by 50% the viability of noninfected treated CEM-CL13 cells. Format: functional. The following applies: Homo sapiens. The method in brief: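 CEM-c113 cells, 1×10^4 per well, exposed to 10-fold dilutions of compound without virus; 7 days at 37 °C, 5% CO2; MTT viability read-out; CC50 = concentration reducing viability by 50% relative to uninfected untreated controls; triplicate wells, mean of at least two experiments.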

The subject of experiment [2] is Human immunodeficiency virus 1. The experiment in a line: Inhibition of HIV-1 LA1 cytopathic effects on CEM-CL13 cells in vitro. Format: functional, organism-based. To be noted: Human immunodeficiency virus 1, CEM-CL13. The gist of the method: (§1)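 CEM-c113 cells (1×10^4/well) preincubated 1 h with 10-fold compound dilutions, then infected with HIV-1 LAI; cultured 7 days at 37 °C, 5% CO2; cytopathic effect scored by MTT viability versus infected untreated cells; EC50 = 50% reduction of CPE; triplicate, mean of ≥2 experiments.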
(In general: Damage to the host cells serves as the signal in cytopathic effect assays.)

Experiment [3] can be described thus: Ratio of CC50 in CEM-CL13 cells to EC50 in HIV-1 LA1 infected CEM-CL13 cells. The class given is functional. The gist of the method:
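Selectivity index computed as CC50 (MTT viability of uninfected treated CEM-c113 cells) divided by EC50 (MTT protection of HIV-1 LAI-infected CEM-c113 cells), both from 7-day cultures at 37 °C exposed to 10-fold compound dilutions.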

The test system of experiment [4] is CEM-c113. As to the kind of experiment: Concentration that reduces by 50% the HIV induced cytopathic effect on CEM-CL13 cells by MTT viability assay; NA = Not active. The class given is functional, cell-based, Homo sapiens. The method in brief:
as §1

Molecules are shown by their SMILES.

Turning to `Cc1cn(C2CC(n3c(=O)c(C)cn(C4CC(N=[N+]=[N-])C(CO)O4)c3=O)C(CO)O2)c(=O)[nH]c1=O` (stereo not given), in the experiment with CEM-c113 [1], it took 66 µM to reach half-maximal cytotoxicity (CC50). The EC50 – broadly, the concentration at which the effect is half-maximal – in experiment [2] amounted to 2.2 µM. Also, the Ratio in experiment [3] is given as 30.
On to `COCCOCn1c(=O)c(C)cn(C2CC(N=[N+]=[N-])C(CO)O2)c1=O` (stereo not given), for which the CC50 – broadly, the concentration giving 50% cytotoxicity – in the experiment with CEM-c113 [1] is 281 µM. The compound further registered an EC50 in experiment [2] of 5.6 µM. Besides, the Ratio in experiment [3] is recorded as 50.
With `Cc1cn(C2CC(N=[N+]=[N-])C(CO)O2)c(=O)n(CCn2c(=O)c(C)cn(C3CC(N=[N+]=[N-])C(CO)O3)c2=O)c1=O` (stereo not given), the CC50 with CEM-c113 [1] amounted to 36 µM. The compound further displayed an EC50 in experiment [2] of 0.7 µM. In addition, the Ratio in experiment [3] is 51.
The compound `Cc1cn(C2CC(N=[N+]=[N-])C(CO)O2)c(=O)n(CCN2C(=O)c3ccccc3C2=O)c1=O` (stereo not given) showed a CC50 in the experiment with CEM-c113 [1] of 227 µM. In addition, the EC50 in experiment [2] turned out to be 110 µM. Besides, the Ratio in experiment [3] was determined as 2.
For the compound `COc1nc(=O)n(CCn2c(=O)c(C)cn(C3CC(N=[N+]=[N-])C(CO)O3)c2=O)cc1C` (stereo not given), in the experiment on CEM-c113 [1], the CC50 was 29 µM. Also, the EC50 entry in the experiment on CEM-c113 [4] is on record as “Not Active”.
For the compound `Cc1cn(C2CC(N=[N+]=[N-])C(CO)O2)c(=O)n(CCO)c1=O` (stereo not given), half-maximal cytotoxicity in the experiment on CEM-c113 [1] (CC50) was put at 161 µM. Further, the EC50 in experiment [2] stood at 0.3 µM. Also, the Ratio in experiment [3] is listed as 537.
The matching figures for `C=CCn1c(=O)c(C)cn(C2CC(N=[N+]=[N-])C(CO)O2)c1=O` (stereo not given): 350 µM, 32 µM and 11.
Turning to `Cc1cn(C2CC(N=[N+]=[N-])C(CO)O2)c(=O)n(CC2CO2)c1=O` (stereo not given), the cytotoxic concentration (CC50) with CEM-c113 [1] was > 62 µM. Moreover, the response in experiment [2] was half-maximal at 6.8 µM (EC50). Further, in experiment [3], the Ratio worked out at 9.
`Cc1cn(C2CC(N=[N+]=[N-])C(CO)O2)c(=O)n(N)c1=O` (stereo not given) had a CC50 in the experiment with CEM-c113 [1] of 450 µM. Besides, a half-maximal effect in experiment [2] (EC50) was put at 0.045 µM. Also, in experiment [3], the Ratio is given as 10000.
In the case of `Cc1cn(C2CC(N=[N+]=[N-])C(CO)O2)c(=O)n(CCCO)c1=O` (stereo not given), in the experiment on CEM-c113 [1], the CC50 was 154 µM. The same compound registered an EC50 in experiment [2] of 0.15 µM. For the same compound, in experiment [3], the Ratio is listed as 1027.
For the compound `Cc1cn(C2CC(N=[N+]=[N-])C(CO)O2)c(=O)n(C)c1=O` (stereo not given), it took 355 µM to reach half-maximal cytotoxicity with CEM-c113 [1] (CC50). This compound yielded an EC50 in experiment [2] of 0.94 µM. Moreover, the Ratio in experiment [3] was 380.
With `Cc1cn(C2CC(N=[N+]=[N-])C(CO)O2)c(=O)n(CC2COC(C)(C)O2)c1=O` (stereo not given), in the experiment with CEM-c113 [1], the CC50 was > 131 µM. The compound also displayed an EC50 in experiment [2] of 1.3 µM. In addition, the Ratio in experiment [3] is 100.
In turn, `Cc1cn(C2CC(N=[N+]=[N-])C(CO)O2)c(=O)n(CC2CC(CO)=NO2)c1=O` (stereo not given) came in with a half-maximal cytotoxic concentration (CC50) in the experiment on CEM-c113 [1] of 26 µM. Moreover, in experiment [2], the midpoint of the response, the EC50, lay at 0.5 µM. In addition, the Ratio in experiment [3] is reported as 52.
In the experiment with CEM-c113 [1], `CCOC(=O)Cn1c(=O)c(C)cn(C2CC(N=[N+]=[N-])C(CO)O2)c1=O` (stereo not given) showed a 50% cytotoxic concentration (CC50) of 283 µM. The compound also yielded an EC50 in experiment [2] of 1.47 µM. The Ratio in experiment [3] turned out to be 193.
The matching figures for `Cc1cn(CCn2c(=O)c(C)cn(C3CC(N=[N+]=[N-])C(CO)O3)c2=O)c(=O)[nH]c1=O` (stereo not given): > 29 µM, 0.48 µM and 60.
For `Cc1cn(C2CC(N=[N+]=[N-])C(CO)O2)c(=O)n(CCBr)c1=O` (stereo not given), in the experiment on CEM-c113 [1], half-maximal cytotoxicity (CC50) was put at 53 µM. In experiment [2], the midpoint of the response, the EC50, lay at 2.67 µM. Moreover, in experiment [3], the Ratio is listed as 20.
For `CCOC(Cn1c(=O)c(C)cn(C2CC(N=[N+]=[N-])C(CO)O2)c1=O)OCC` (stereo not given) the same measures were 130 µM, 5 µM and 26.
`CCOP(=O)(Cn1c(=O)c(C)cn(C2CC(N=[N+]=[N-])C(CO)O2)c1=O)OCC` (stereo not given) registered a CC50 with CEM-c113 [1] of 240 µM. For the same compound, it took 0.071 µM to reach a half-maximal effect in experiment [2] (EC50). Further, in experiment [3], the Ratio is listed as 3380.
Turning to `Cc1cn(C2CC(N=[N+]=[N-])C(CO)O2)c(=O)n(Cc2ccoc2)c1=O` (stereo not given), in the experiment on CEM-c113 [1], the cytotoxic concentration (CC50) is > 288 µM. In addition, the midpoint of the response in experiment [2], the EC50, lay at 143 µM. Moreover, the Ratio in experiment [3] was 2.
Take `CCCCCn1c(=O)c(C)cn(C2CC(N=[N+]=[N-])C(CO)O2)c1=O` (stereo not given): the CC50 with CEM-c113 [1] was > 60 µM. In experiment [2], this compound registered an EC50 of 0.89 µM. Besides, the Ratio in experiment [3] is on record as >67.
In the case of `Cc1cn(C2CC(N=[N+]=[N-])C(CO)O2)c(=O)n(Cc2ccccc2)c1=O` (stereo not given), in the experiment with CEM-c113 [1], the CC50 was 28 µM. In addition, in the experiment with CEM-c113 [4], the EC50 result is on record as “Not Active”.
For the compound `Cc1cn(C2CC(N=[N+]=[N-])C(CO)O2)c(=O)n(CCCCCCO)c1=O` (stereo not given), the CC50 in the experiment on CEM-c113 [1] amounted to 64 µM. The same compound yielded an EC50 in experiment [2] of 0.082 µM. The Ratio in experiment [3] came to 780.
As to `Cc1cn(C2CC(N=[N+]=[N-])C(CO)O2)c(=O)n(CCN=[N+]=[N-])c1=O` (stereo not given), half-maximal cytotoxicity with CEM-c113 [1] (CC50) was put at 60 µM. The same compound returned an EC50 in experiment [2] of 0.26 µM. Also, the Ratio in experiment [3] was 230.
On to `Cc1cn([C@H]2C[C@H](N=[N+]=[N-])[C@@H](CO)O2)c(=O)[nH]c1=O` [ZIDOVUDINE], for which, in the experiment on CEM-c113 [1], the CC50 is > 5 µM. The compound also showed an EC50 in experiment [2] of 0.003 µM. Besides, the Ratio in experiment [3] stood at 1667.
